PubChem BioAssay
Values without a mark were called inactive. Inconclusive results are not listed. Calls of active or inactive are those of the source.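 The calls were made as follows, unless noted: active = RAM network inhibition above 8.4% in each of two replicates, 3 SD over the compound average; inconclusive = above 8.4% inhibition in only one replicate; inactive = 8.4% inhibition or less in each replicate.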

Columns and labels:
[1] = S. cerevisiae growth inhibition in permissive medium (OD615), pilot counter-assay for S. cerevisiae lifespan shortening project, permissive growth control (AID 705;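 active = growth inhibition above 25% in both replicates, a cutoff set 3 SD above the mean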); settings: OD615, 24 h, at 10 µM, stronger effect = higher value
Outline: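 System: Engineered DeaD yeast | Buffer or medium: SC raffinose/galactose permissive medium | Doses: 10 µM single dose, 0.25% DMSO | Times: 24 h exposure, 30 °C | Measured by: OD615 turbidity read | Read-out: Yeast growth inhibition indicated by reduced 24 h OD615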

[2] = S. cerevisiae growth inhibition in restrictive medium, OD615, pilot screen, restrictive growth control, yeast lifespan reduction project (AID 706;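 active = growth inhibition above a set limit, 3 SD over mean compound inhibition, in both replicates, cut at about 43% in these data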;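 also: modified DeaD lifespan yeast strain shifted to restrictive glucose medium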); settings: OD615, 48 h, at 10 µM, stronger effect = higher value
Outline: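 Assay system: engineered S. cerevisiae DeaD strain; Buffer or medium: CSMM-D glucose medium; Dosing: 10 µM compound, 0.25% DMSO; Times: cell pre-growth 4 h, compound exposure 48 h, 30 °C; Detection: absorbance (optical density) measured at 615 nm.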

[3] = doxorubicin toxicity protection in MRP-1 cells – H69AR cells, CellTiter-Glo, duplicate, MRP-1 activator project, pilot screen (AID 807;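 active = viability increase at or above a cutoff of the median across tested compounds plus 3 SD, cut at about 8.5% in these data, passing the limit was not always enough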;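 also: compound pretreatment 18-22 h then 72 h combined with doxorubicin; 0% = doxorubicin alone and 100% = vehicle without doxorubicin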); settings: H69AR viability with doxorubicin, CellTiter-Glo luminescence; at 10 µM; stronger effect = higher value
[4] = viability of HCT116 without oncogenic beta-catenin – human colon tumor cells, pilot screen (AID 823;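 active = cell viability at or below a set limit in both duplicate runs, the limit being the all-compound median minus 4 SD, cut at about 23% in these data, passing the limit was not always enough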;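 also: 0% = wells killed by 20 µM Hyamine and 100% = untreated DMSO cell wells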); settings: HCT116 beta-catenin knockout viability, CellTiter-Glo, 60 h; at 10 µM; stronger effect = lower value
[5] = viability of PTEN-null HCT116 cells – cell-based, HCT116 clonal line, CellTiter-Glo, pilot screen (AID 824;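 active = viability at or below 27.92% in each of two runs, the all-compound median minus 4 SD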;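 also: 0% = 20 µM Hyamine control and 100% = vehicle cell control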); settings: HCT116 PTEN-deleted viability, 60 h, at 10 µM, stronger effect = lower value
[6] = RAM pathway blockade in budding yeast – dse1pr::URA3 reporter, 5-FOA selection, pilot screen (AID 869;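 active = inhibition over a set limit, the all-compound mean plus 3 SD, in both replicate runs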;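 also: 0% = DMSO wells with no growth and 100% = 10 µM 1-NA-PP1 with full growth; RAM network block rescues cells from 5-FOA so hits raise OD615 growth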); settings: S. cerevisiae dse1pr::URA3 5-FOA growth, OD615, 2 d; at 10 µM; stronger effect = higher value; strain carries analog-sensitive mutant Cbk1 kinase
[7] = RAM signaling pathway blockade in yeast – S. cerevisiae, Pdr1DBD-CYC8 efflux-inhibited sensitized strain, primary screen (AID 1298);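 also: 0% = DMSO untreated cells without growth and 100% = 10 µM 1-NA-PP1 full growth; higher means more yeast growth rescued from 5-FOA killing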; settings: S. cerevisiae cbk1-as DSE1-URA3 strain, 5-FOA growth OD615, 2 d; at 50 µM; stronger effect = higher value

Row | Structure (SMILES) | growth inhibition [1] [%] | growth inhibition [2] [%] | viability increase [3] [%] | viability [4] | viability [5] | inhibition [6] [%] | RAM network inhibition [7] [%]
1 | O=C(C1=C(O)C(=O)N(CCN2CCOCC2)C1c1ccncc1)c1ccco1 (stereo not drawn) | -15.4 | 2.89 | -3.57 | 98.3% | 93.2% | 2.35 | 2.42
2 | Cc1ccc2oc(=O)c3cnn(CC(=O)N4CCN(c5ccccn5)CC4)c3c2c1 | -7.07 | -17.7 | -1.28 | 91.8% | 87.6% | 1.41 | -0.31
3 | FC(F)(F)c1cccc(-c2ccc(-c3csnn3)o2)c1 | -0.85 | 6.13 | -0.47 | 82.2% | 83.6% | 1.4 | 9.48
4 | Cc1nnc(Sc2nc3c(c(=O)[nH]c(=O)n3C)n2Cc2ccccc2)s1 | -11.6 | -12.4 | -0.33 | 101% | 103% | 1.61 | 0.73
5 | CCOC(=O)C1C(c2cccc(Cl)c2Cl)NC(=O)NC1(O)C(F)(F)F (stereo not drawn) | -5.62 | -7.31 | -2.19 | 94.8% | 96.9% | 1.15 | 7.71
6 | Cc1ccc(-c2nc(CS(=O)CC(=O)NCCN3CCOCC3)c(C)o2)cc1 (stereo not drawn) | -6.06 | 2.29 | -0.04 | 92.9% | 98% | 1.84 | 2.15
7 | CCn1cc(S(=O)(=O)CC(=O)Nc2cc(C)ccc2C)c2ccccc21 | -10.1 | -1.18 | -0.93 | 105% | 82.5% | 2.07 | 3.99
8 | CC1CCN(C(=O)c2cc(-c3ccccc3O)on2)CC1 | -10.2 | 9.11 | -0.44 | 108% | 91.5% | 0.335 | -2.14
9 | Cc1c(NC(=O)CCCCCN2C(=O)C3C4C=CC(C4)C3C2=O)c(=O)n(-c2ccccc2)n1C (stereo not drawn) | 5.03 | 5.79 | -0.51 | 103% | 100% | 0.685 | 2.6
10 | Cc1cc(C)nc(SCC(=O)NCc2ccco2)n1 | 3.65 | 6.47 | -5.58 | 70.6% | 78.4% | -0.38 | 2.1
11 | Cn1c(=O)c2c(nc(OCc3ccccc3)n2C)n(C)c1=O | -2.8 | -0.39 | 3.09 | 100% | 98.3% | -0.115 | 0.26
12 | O=C(CN(Cc1ccccc1)S(=O)(=O)c1ccccc1)NC1CC1 | -4.36 | 11.6 | -1.25 | 102% | 96% | -0.45 | 0.45
13 | CC(C)OC(=O)CSc1nnc(-c2ccc(Cl)cc2)n1N | -3.53 | -8.84 | -0.58 | 97.2% | 95.7% | 2.38 | 5.48
14 | COc1cccc(CN2C(=O)CCC2(C)C(=O)NC2CCCCC2)c1 (stereo not drawn) | -6.64 | 1.03 | 0.54 | 107% | 100% | -0.375 | 0.22
15 | Cc1ccc2nc(NC(=O)C3CCN(S(=O)(=O)c4ccc5c(c4)oc(=O)n5C)CC3)sc2c1 | -5.8 | -24.5 | 1.75 | 82.2% | 88.9% | 1.54 | 9.3
16 | CCOC(=O)c1c(C)[nH]c(C(=O)OC)c1CCC(=O)OC | -9.89 | -23.6 | -2.86 | 90.8% | 91.9% | 2.56 | 2.65
17 | O=C(CCn1c(=O)oc2ccccc21)NCCCN1CCCC1=O | 4.51 | 0.85 | 1.26 | 107% | 98.5% | 1.01 | 0.46
18 | O=C(Nc1cccc(Br)c1)c1cc2ccccc2o1 | -5.65 | -7.8 | -5 | 65.5% | 64.3% | 0.03 | 3.48
19 | COc1ccc(OC)c(NC(=O)c2c(NC(=O)CNCc3ccco3)sc3c2CCC3)c1 | -0.125 | -0.495 | -3.56 | 95.8% | 88.2% | 1.28 | 7.95
20 | Cc1csc2nc(CNS(=O)(=O)N(C)C)cn12 | 4.64 | 19.6 | -3.46 | 95.2% | 99.1% | 0.875 | 0.05
21 | CCn1cc(C2N3CC4(C)CN2CC(C)(C3)C4=O)c2ccccc21 (stereo not drawn) | -13.9 | -16.4 | -0.78 | 97.3% | 100% | 1.94 | 0.48
22 | CN1CCN(CCCNC(=O)c2cc3c(-c4ccc(Cl)cc4)nn(C)c3s2)CC1 | -8.24 | -2.25 | -8.21 | 2.18% (active) | 2% (active) | 0.445 | 0.92
23 | CCn1c(SCC(=O)Nc2nnc(C)s2)nc2c(c1=O)SC(C)C2 (stereo not drawn) | -0.875 | -16.4 | 1.14 | 103% | 96.6% | 2.4 | 2.04
24 | Cc1ccc(S(=O)(=O)N(C)CCCC(=O)Nc2ccncc2)cc1 | -2.16 | -6.8 | -0.64 | 79.4% | 79% | 0.13 | 1.94
